Measurements: ChEMBL document CHEMBL1177765, “Synthesis and biological evaluation of new cytotoxic azanaphthoquinone pyrrolo-annelated derivatives” (Bioorg Med Chem Lett, 2010)
≈ marks a conversion by molar mass, not a printed value. Calls of active or inactive are those of the source. No cut-off for these calls is given here.

Legend:
SF-268 [1] = assay: Cytotoxicity against human SF268 cells after 48 hrs by XTT assay; assay type: functional, cell-based; conditions: SF-268, 48 h
Outline: (§1)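 XTT assay of cell proliferation after 48 h exposure. EC50 is the concentration giving 50% inhibition, fitted by nonlinear regression to data from at least two independent assays.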

[2] = Cytotoxicity against human RKOp27IND cells after 48 hrs by XTT assay; assay type: functional, cell-based
NCI-H460 [3] = assay: Cytotoxicity against human NCI-H460 cells after 48 hrs by XTT assay; assay type: functional, cell-based; conditions: NCI-H460, 48 h; outline: as §1
[4] = Cytotoxicity against human RKOp27 cells after 48 hrs by XTT assay; assay type: functional, cell-based; conditions: RKOp27, 48 h; outline: as §1
[5] = Cytotoxicity against human KB/HeLa cells after 48 hrs by XTT assay; assay type: functional, cell-based; outline: as §1
SK-OV-3 [6] = assay: Cytotoxicity against human SKOV3 cells after 48 hrs by XTT assay; assay type: functional, cell-based; conditions: SK-OV-3, 48 h; outline: as §1
Nucleic Acid = assay: Binding affinity to DNA at 125 uM; assay type: nucleic-acid assay
Outline: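 UV-absorbance DNA intercalation assay. Stocks up to 5 mM were made in 5% (v:v) DMSO or methanol, then diluted stepwise in pH 7 buffer (5 mM NaH2PO4, 5 mM Na2HPO4, 70 mM NaCl) to give absorbance maximum about 1–2. Spectra were read from 350 to 600 nm with or without 2 mg/ml calf thymus DNA. Acridine orange was the reference.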

[7] = Cell cycle arrest in human RKOp27 cells assessed as accumulation at G2/M phase; assay type: functional, cell-based
[8] = Cell cycle arrest in human RKOp27IND cells assessed as accumulation at G2/M phase; assay type: functional, cell-based
[9] = Cytotoxicity against human KB/HeLa cells at 3.16 ug/mL after 48 hrs by XTT assay; assay type: functional
SF-268 [10] = assay: Cytotoxicity against human SF268 cells at 3.16 ug/mL after 48 hrs by XTT assay; assay type: functional; conditions: SF-268, 48 h
NCI-H460 [11] = assay: Cytotoxicity against human NCI-H460 cells at 3.16 ug/mL after 48 hrs by XTT assay; assay type: functional; conditions: NCI-H460, 48 h
[12] = Cytotoxicity against human RKOp27 cells at 3.16 ug/mL after 48 hrs by XTT assay; assay type: functional; conditions: RKOp27, 48 h
[13] = Cytotoxicity against human RKOp27IND cells at 3.16 ug/mL after 48 hrs by XTT assay; assay type: functional
SK-OV-3 [14] = assay: Cytotoxicity against human SKOV3 cells at 3.16 ug/mL after 48 hrs by XTT assay; assay type: functional; conditions: SK-OV-3, 48 h

Activity (Nucleic Acid) | SMILES | EC50 (SF-268 [1]) [µg/mL] | EC50 [2] [µg/mL] | EC50 (NCI-H460 [3]) [µg/mL] | EC50 [4] [µg/mL] | EC50 [5] [µg/mL] | EC50 (SK-OV-3 [6]) [µg/mL] | Activity [7] | Activity [8] | inhibition at 3.16 µg/mL [9] [%] | inhibition at 3.16 µg/mL (SF-268 [10]) [%] | inhibition at 3.16 µg/mL (NCI-H460 [11]) [%] | inhibition at 3.16 µg/mL [12] [%] | inhibition at 3.16 µg/mL [13] [%] | inhibition at 3.16 µg/mL (SK-OV-3 [14]) [%]
 | CN(C)CCn1ccc2c1C(=O)c1nccnc1C2=O | 2.7 (≈ 9.99 µM) | 2.97 (≈ 11 µM) | 1.12 (≈ 4.15 µM) | 1.19 (≈ 4.42 µM) | 1.37 (≈ 5.06 µM) | 3 (≈ 11.1 µM) |  |  |  |  |  |  |  | 
inactive | CN(C)CCn1ccc2c1C(=O)c1cncnc1C2=O | 0.107 (≈ 0.396 µM) | 0.377 (≈ 1.39 µM) | 0.082 (≈ 0.303 µM) | 0.173 (≈ 0.64 µM) | 0.173 (≈ 0.64 µM) | 0.239 (≈ 0.884 µM) | inactive | inactive |  |  |  |  |  | 
 | CN(C)CCCn1ccc2c1C(=O)c1cncnc1C2=O | 0.198 (≈ 0.696 µM) | 0.44 (≈ 1.55 µM) | 0.177 (≈ 0.623 µM) | 0.246 (≈ 0.865 µM) | 0.28 (≈ 0.985 µM) | 0.452 (≈ 1.59 µM) |  |  |  |  |  |  |  | 
 | CN(C)CCCn1ccc2c1C(=O)c1cccnc1C2=O |  |  |  |  |  |  |  |  | < 50 | < 50 | < 50 | < 50 | < 50 | < 50
 | CN(C)CCn1ccc2c1C(=O)c1cccnc1C2=O |  |  |  |  |  |  |  |  | < 50 | < 50 | < 50 | < 50 | < 50 | < 50
 | CN(C)CCCn1ccc2c1C(=O)c1ccncc1C2=O | 3 (≈ 10.6 µM) | 3 (≈ 10.6 µM) | 3 (≈ 10.6 µM) | 3 (≈ 10.6 µM) | 3 (≈ 10.6 µM) | 3 (≈ 10.6 µM) |  |  |  |  |  |  |  | 
 | CN(C)CCCn1ccc2c1C(=O)c1nccnc1C2=O |  |  |  |  |  |  |  |  | < 50 | < 50 | < 50 | < 50 | < 50 | < 50
 | CN(C)CCn1ccc2c1C(=O)c1ccncc1C2=O | 3 (≈ 11.1 µM) | 3 (≈ 11.1 µM) | 3 (≈ 11.1 µM) | 3 (≈ 11.1 µM) | 3 (≈ 11.1 µM) | 3 (≈ 11.1 µM) |  |  |  |  |  |  |  | 
 | CN(C)CCCn1ccc2c1C(=O)c1ncccc1C2=O |  |  |  |  |  |  |  |  | < 50 | < 50 | < 50 | < 50 | < 50 | < 50
 | CN(C)CCn1ccc2c1C(=O)c1ncccc1C2=O |  |  |  |  |  |  |  |  | < 50 | < 50 | < 50 | < 50 | < 50 | < 50
